# Assay results as given in publication PMC2859091 (Journal of natural products, 2010).
# Tests used:
# [1] = tested on: PANC-1 pancreatic carcinoma; assay: Cytotoxicity; assay type: cell-based, human
# Summary of the method: (§1)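 Test compound assessed for effect on proliferation of human PANC-1 pancreatic carcinoma and DLD-1 colorectal adenocarcinoma cells, both lines obtained from ATCC. The procedure follows a previously described protocol. Each sample was assayed at least three times to derive the final value.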
# [2] = tested on: DLD-1 human colorectal adenocarcinoma; assay: Cytotoxicity; assay type: cell-based
# Summary of the method: as §1
# [3] = tested on: Pseudomonas aeruginosa (ATCC 27853); assay: Antimicrobial assay, P. aeruginosa; assay type: cell-based; conditions: at the concentrations tested
# [4] = tested on: Candida albicans (ATCC 44506); assay: Antimicrobial assay, C. albicans; assay type: cell-based; conditions: at the concentrations tested
# [5] = tested on: NCI/ADR-Res (multi drug resistant ovarian cancer cell line); assay: Cytotoxicity; assay type: cell-based, human; conditions: at a concentration of 5.2 µM
# MCL-1 binding to Bak = MCL-1 binding to Bak (Homo sapiens, UniProt Q07820); assay: MCL-1 assay
# Chain of MCL-1 binding to Bak (Q07820 whole entry): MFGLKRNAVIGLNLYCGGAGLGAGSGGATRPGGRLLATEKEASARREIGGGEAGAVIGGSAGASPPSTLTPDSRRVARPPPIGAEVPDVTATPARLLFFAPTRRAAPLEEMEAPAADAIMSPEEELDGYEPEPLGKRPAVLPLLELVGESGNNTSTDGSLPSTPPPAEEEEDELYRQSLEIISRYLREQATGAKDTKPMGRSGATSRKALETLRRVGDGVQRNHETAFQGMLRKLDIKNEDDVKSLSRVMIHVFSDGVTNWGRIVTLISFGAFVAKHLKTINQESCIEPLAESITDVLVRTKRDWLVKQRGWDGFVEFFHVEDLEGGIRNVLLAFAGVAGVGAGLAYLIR
SMILES,inhibitory activity against PANC-1 ([1]; at a concentration of 6.4 µM),inhibitory activity against DLD-1 ([2]; at a concentration of 6.4 µM),activity against Pseudomonas aeruginosa [3],activity against Candida albicans [4],inhibitory activity against PANC-1 ([1]; at a concentration of 5.2 µM),inhibitory activity against NCI/ADR-Res [5],inhibitory activity against DLD-1 ([2]; at a concentration of 5.2 µM),inhibition of MCL-1 binding to Bak (in words) (MCL-1 binding to Bak)
"CCC[C@@H](O)Cc1c(Br)c(O)c2c(=O)c3c(O)cc(O)c4c5c(O)cc(O)c6c(=O)c7c(O)c(Br)c(C[C@H](C)O)c8c1c2c(c34)c(c65)c78 [Gymnochrome E, 1,6,8,10,11,13-hexahydroxy-2,5-dibromo-3-(2-hydroxypropyl)-4-(2-hydroxypentyl)-phenanthroperylene-7,14-quinone]",did not show significant inhibitory activity,did not show significant inhibitory activity,did not show activity,did not show activity,–,–,–,–
"CCC[C@@H](O)Cc1c(Br)c(O)c2c(=O)c3c(O)c(Br)c(O)c4c5c(O)c(Br)c(O)c6c(=O)c7c(O)c(Br)c(C[C@H](O)CCC)c8c1c2c(c34)c(c65)c78 [Gymnochrome F, 1,6,8,10,11,13-hexahydroxy-2,5,9,12-tetrabromo-3,4-(2-hydroxypentyl)-phenanthroperylene-7,14-quinone]",–,–,did not show activity,did not show activity,did not show significant inhibitory activity,did not show significant inhibitory activity,did not show significant inhibitory activity,moderate inhibitor
